Experimental findings from PMC4942345 (Organic & biomolecular chemistry, 2016) are described below.

Where a SMILES comes first, the peptide text is derived from it. [ ]: non-standard residue; d: D form. The star is where a group is joined. Benzoyl(4-SO2NH2) = NS(=O)(=O)c1ccc(C(=O)*)cc1

Assay [1] concerns the target T1, hCAII (Homo sapiens, UniProt P00918). Type of assay: binding. The note with it: fluorescence visualization of SDS gel, Fig. 3b and 3c. Put shortly:
(§1)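 Excess biotinylated conjugate was loaded onto streptavidin agarose in PBS for 2 h, then washed 3-4 times with PBS and 0.05% PBST. The resin was incubated overnight at 4 °C with hCAII and hCAI, added separately or as a mixture, then washed. It was boiled 10 min at 99 °C in SDS loading buffer with reducing agent and run on SDS-PAGE.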

Assay [2] deals with mixture of hCAIX, hCAXII, hCAVB and hCAII. As to the kind of experiment: Pull-down experiment with a mixture of CA isozymes, SDS-PAGE. Type of assay: binding, human. Particulars: [CA] = 1.00 μM, Fig. 4.
Assay [3] concerns the target T1, hCAII. As to the kind of experiment: Esterase activity inhibition. Type of assay: biochemical. The note with it: from IC50 values. A digest of the protocol:
(§2)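 Commercial human CA isozyme at 0.2 μM was run with the inhibitor-peptide conjugate as blocker. The substrate was 50 μM 4-nitrophenyl acetate in Tris buffer (9 mM Tris-HCl, 81 mM NaCl, 10% v/v acetonitrile, 1% v/v DMSO). Nitrophenol formation was followed by absorbance at 400 nm. Each run was done at least in triplicate.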

Assay [4] addresses T2, hCAI (Homo sapiens, UniProt P00915). As to the kind of experiment: Esterase activity inhibition. Type of assay: biochemical. A digest of the protocol:
as §2

Assay [5] addresses T2, hCAI. Type of assay: binding. Put shortly: as §1

T2 sequence (P00915 whole entry): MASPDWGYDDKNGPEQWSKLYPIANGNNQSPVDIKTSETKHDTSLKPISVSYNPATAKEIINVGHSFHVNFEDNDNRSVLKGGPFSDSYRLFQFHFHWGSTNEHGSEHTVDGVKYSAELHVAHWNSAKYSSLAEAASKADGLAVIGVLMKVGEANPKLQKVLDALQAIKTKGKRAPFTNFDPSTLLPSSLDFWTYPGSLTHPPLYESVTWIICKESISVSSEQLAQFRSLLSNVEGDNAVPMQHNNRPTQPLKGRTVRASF

`CC(C)C[C@@H](NC(=O)[C@@H](CC(=O)O)NC(=O)c1ccc(S(N)(=O)=O)cc1)C(=O)N[C@H](CC(=O)O)C(=O)N[C@H](CC(=O)O)C(=O)N[C@H](Cc1c[nH]c2ccccc12)C(N)=O` [Compound 7, 4-CBS-dlddw] ({Benzoyl(4-SO2NH2)}-[dD][dL][dD][dD][dW]-NH2): in assay [1], the “pull-down with mixture of ZW700-hCAII and CY3-hCAI: binding to hCAII” value is reported as “significantly increased binding selectively to hCAII”. For the same compound, the “pull-down with mixture of CA isozymes: isozyme captured” value in assay [2] was “selective capturing of hCAII”. Also, the “increase of inhibitory activity against hCAII compared to 4-ABS” value in assay [3] is reported as “ca. 17 fold”.
As to `CC(C)C[C@@H](NC(=O)[C@H](NC(=O)[C@@H](CC(=O)O)NC(=O)[C@H](NC(=O)[C@@H](CC(=O)O)NC(=O)c1ccc(S(N)(=O)=O)cc1)C(C)C)C(C)C)C(N)=O` [Compound 9, 4-CBS-dvdvl] ({Benzoyl(4-SO2NH2)}-[dD][dV][dD][dV][dL]-NH2), the “pull-down with mixture of ZW700-hCAII and CY3-hCAI: binding to hCAII” value in assay [1] is reported as “binds strongly”. The “increase of inhibitory activity against hCAI compared to 4-ABS” value in assay [4] (from IC50 values, esterase activity) was 30 fold. The “specificity in terms of enzymatic inhibitory activity (IC50)” value in assay [4] (hCAI versus hCAII and hCAIX) was “good specificity for hCAI”. In addition, the “pull-down with mixture of CA isozymes: isozyme captured” value in assay [2] was “selective capturing of hCAII”. In assay [3], the “increase of inhibitory activity against hCAII compared to 4-ABS” value is reported as 2.6 fold. In addition, in assay [5] ([hCA] = 0.57 μM, Fig. 3a, compared with 1, 2 and 7), the “pull-down, enzymes tested separately: capturing ability for hCAI” value is given as “greatest capturing ability for hCAI”. Moreover, the “pull-down with mixture of ZW700-hCAII and CY3-hCAI: binding to hCAI” value in assay [5] (fluorescence visualization of SDS gel, Fig. 3b and 3c) is reported as “binds strongly”.
